ChEMBL document CHEMBL4190388, “Discovery and Optimization of Indolyl-Containing 4-Hydroxy-2-Pyridone Type II DNA Topoisomerase Inhibitors Active against Multidrug Resistant Gram-negative Bacteria” (J Med Chem, 2018)
Converted amounts (≈) assume the structure as drawn.

Experiments:
Escherichia coli [1] = assay: Antibacterial activity against fluoroquinolone resistant Escherichia coli SKM18 by CLSI M100-S17 protocol based method; type: functional
Escherichia coli [2] = assay: Antibacterial activity against wild type Escherichia coli ATCC 25922 by CLSI M100-S17 protocol based method; type: functional
Escherichia coli [3] = assay: Antibacterial activity against quinolone resistance Escherichia coli isolate ELZ4251 harboring gyrA/parC mutant by CLSI M100-S17 protocol based method; type: functional
Acinetobacter baumannii [4] = assay: Antibacterial activity against wild type Acinetobacter baumannii ATCC BAA-747 by CLSI M100-S17 protocol based method; type: functional
Acinetobacter baumannii [5] = assay: Antibacterial activity against fluoroquinolone resistant Acinetobacter baumannii isolate MMX2240 by CLSI M100-S17 protocol based method; type: functional
Klebsiella pneumoniae = assay: Antibacterial activity against wild type Klebsiella pneumoniae ATCC 35657 by CLSI M100-S17 protocol based method; type: functional
Escherichia coli [6] = assay: Antibacterial activity against wild type Escherichia coli ATCC 25922 in presence of HSA by CLSI M100-S17 protocol based method; type: functional
Escherichia coli [7] = assay: Antibacterial activity against quinolone resistant Escherichia coli by broth microdilution method; type: functional
Outline: (§1)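 MICs were determined by CLSI broth methods, except that organisms were grown in brain–heart–infusion medium. The panel comprised wild-type and resistant E. coli and A. baumannii strains, including 12 strains whose details are given by reference.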

Escherichia coli [8] = assay: Antibacterial activity against wild type Escherichia coli by broth microdilution method; type: functional; outline: as §1
Escherichia coli [9] = assay: Antibacterial activity against beta-lactam resistant Escherichia coli by broth microdilution method; type: functional; outline: as §1
Escherichia coli [10] = assay: Antibacterial activity against aminoglycoside resistant Escherichia coli by broth microdilution method; type: functional; outline: as §1
Escherichia coli [11] = assay: Antibacterial activity against multidrug resistant Escherichia coli by broth microdilution method; type: functional; outline: as §1
Acinetobacter baumannii [12] = assay: Antibacterial activity against wild type Acinetobacter baumannii by broth microdilution method; type: functional; outline: as §1
Acinetobacter baumannii [13] = assay: Antibacterial activity against aminoglycoside resistant Acinetobacter baumannii by broth microdilution method; type: functional; outline: as §1
Acinetobacter baumannii [14] = assay: Antibacterial activity against quinolone resistant Acinetobacter baumannii by broth microdilution method; type: functional; outline: as §1
Acinetobacter baumannii [15] = assay: Antibacterial activity against beta-lactam resistant Acinetobacter baumannii by broth microdilution method; type: functional; outline: as §1
Acinetobacter baumannii [16] = assay: Antibacterial activity against carbapenem resistant Acinetobacter baumannii by broth microdilution method; type: functional; outline: as §1
Acinetobacter baumannii [17] = assay: Antibacterial activity against multidrug resistant Acinetobacter baumannii by broth microdilution method; type: functional; outline: as §1
Escherichia coli [18] = assay: Selectivity ratio of MIC for wild type Escherichia coli ATCC 25922 in presence of HSA to MIC for wild type Escherichia coli ATCC 25922; type: functional
[19] = Inhibition of Escherichia coli DNA topoisomerase 4 assessed as reduction in decatenation activity using kinetoplast concatenated DNA as substrate after 30 mins by picogreen dye based fluorescence assay

## CCc1c(-c2ccc3c(c2)cc(CNC)n3C)[nH]c(=O)c(C(=O)O)c1O
Escherichia coli [1]
  MIC: 1.6 µg/mL (≈ 4.5 µM)
Escherichia coli [2]
  MIC: 0.39 µg/mL (≈ 1.1 µM)
Escherichia coli [3]
  MIC: 3.1 µg/mL (≈ 8.72 µM)
Acinetobacter baumannii [4]
  MIC: 0.78 µg/mL (≈ 2.19 µM)
Acinetobacter baumannii [5]
  MIC: 6.3 µg/mL (≈ 17.7 µM)
Klebsiella pneumoniae
  MIC: 0.78 µg/mL (≈ 2.19 µM)
Escherichia coli [6]
  MIC: 0.78 µg/mL

## C[C@H]1COc2c(N3CCN(C)CC3)c(F)cc3c(=O)c(C(=O)O)cn1c23.C[C@H]1COc2c(N3CCN(C)CC3)c(F)cc3c(=O)c(C(=O)O)cn1c23.O [LEVOFLOXACIN]
Escherichia coli [7]
  MIC: 0.015 to 32 µg/mL
Escherichia coli [7]; Escherichia coli
  MIC50: 0.06 µg/mL
  MIC90: 32 µg/mL
Escherichia coli [8]
  MIC50: 0.06 µg/mL
  MIC90: 32 µg/mL
Escherichia coli [9]
  MIC: 0.015 to 32 µg/mL
Escherichia coli [9]; Escherichia coli
  MIC50: 0.06 µg/mL
  MIC90: 32 µg/mL
Escherichia coli [10]
  MIC: 0.015 to 32 µg/mL
Escherichia coli [10]; Escherichia coli
  MIC50: 0.06 µg/mL
  MIC90: 32 µg/mL
Escherichia coli [11]
  MIC: 0.015 to 32 µg/mL
Escherichia coli [11]; Escherichia coli
  MIC50: 0.06 µg/mL
  MIC90: 32 µg/mL
Acinetobacter baumannii [12]
  MIC50: 2 µg/mL
  MIC90: 16 µg/mL
Acinetobacter baumannii [13]
  MIC: 0.06 to 64 µg/mL
Acinetobacter baumannii [13]; Acinetobacter baumannii
  MIC50: 2 µg/mL
  MIC90: 16 µg/mL
Acinetobacter baumannii [14]
  MIC: 0.06 to 64 µg/mL
Acinetobacter baumannii [14]; Acinetobacter baumannii
  MIC50: 2 µg/mL
  MIC90: 16 µg/mL
Acinetobacter baumannii [15]
  MIC: 0.06 to 64 µg/mL
Acinetobacter baumannii [15]; Acinetobacter baumannii
  MIC50: 2 µg/mL
  MIC90: 16 µg/mL
Acinetobacter baumannii [16]
  MIC: 0.06 to 64 µg/mL
Acinetobacter baumannii [16]; Acinetobacter baumannii
  MIC50: 2 µg/mL
  MIC90: 16 µg/mL
Acinetobacter baumannii [17]
  MIC: 0.06 to 64 µg/mL
Acinetobacter baumannii [17]; Acinetobacter baumannii
  MIC50: 2 µg/mL
  MIC90: 16 µg/mL

## CCc1c(-c2ccc3c(c2)c(C)c(C)n3C)[nH]c(=O)c(C(=O)O)c1O
Escherichia coli [2]
  MIC: > 12.5 µg/mL

## CCNCc1cc2cc3c(cc2n1C)OCCc1c-3[nH]c(=O)c(C(=O)O)c1O
Escherichia coli [1]
  MIC: 0.78 µg/mL (≈ 2.03 µM)
Escherichia coli [2]
  MIC: 0.78 µg/mL (≈ 2.03 µM)
Escherichia coli [3]
  MIC: 12.5 µg/mL (≈ 32.6 µM)
Acinetobacter baumannii [4]
  MIC: 12.5 µg/mL (≈ 32.6 µM)
Acinetobacter baumannii [5]
  MIC: 12.5 µg/mL (≈ 32.6 µM)
Klebsiella pneumoniae
  MIC: 0.78 µg/mL (≈ 2.03 µM)
Escherichia coli [6]
  MIC: 1.6 µg/mL

## CCNCc1cc2cc3c(cc2n1C)SCCc1c-3[nH]c(=O)c(C(=O)O)c1O
Escherichia coli [1]
  MIC: 0.5 µg/mL (≈ 1.25 µM)
Escherichia coli [2]
  MIC: 1 µg/mL (≈ 2.5 µM)
Escherichia coli [3]
  MIC: 1.6 µg/mL (≈ 4.01 µM)
Acinetobacter baumannii [4]
  MIC: 3.9 µg/mL (≈ 9.76 µM)
Acinetobacter baumannii [5]
  MIC: 3.9 µg/mL (≈ 9.76 µM)
Klebsiella pneumoniae
  MIC: 1 µg/mL (≈ 2.5 µM)
Escherichia coli [6]
  MIC: 15.6 µg/mL
Escherichia coli [18]
  Ratio: 8 - 16

## CCc1c(-c2ccc3c(c2)cc(CN2CCCC2)n3C)[nH]c(=O)c(C(=O)O)c1O
Escherichia coli [1]
  MIC: 6.3 µg/mL (≈ 15.9 µM)
Escherichia coli [2]
  MIC: 0.78 µg/mL (≈ 1.97 µM)
Escherichia coli [3]
  MIC: 6.3 µg/mL (≈ 15.9 µM)
Acinetobacter baumannii [4]
  MIC: 0.78 µg/mL (≈ 1.97 µM)
Acinetobacter baumannii [5]
  MIC: 12.5 µg/mL (≈ 31.6 µM)
Klebsiella pneumoniae
  MIC: 0.78 µg/mL (≈ 1.97 µM)

## CN(C)CCNCc1cc2cc3c(cc2n1C)CCCc1c-3[nH]c(=O)c(C(=O)O)c1O
Escherichia coli [1]
  MIC: 0.5 µg/mL (≈ 1.18 µM)
Escherichia coli [2]
  MIC: 3.9 µg/mL (≈ 9.19 µM)
Acinetobacter baumannii [4]
  MIC: 15.6 µg/mL (≈ 36.7 µM)
Acinetobacter baumannii [5]
  MIC: 62.5 µg/mL (≈ 147 µM)
Klebsiella pneumoniae
  MIC: 2 µg/mL (≈ 4.71 µM)
Escherichia coli [6]
  MIC: 15.6 µg/mL

## Cn1c(CN2CCCC2)cc2cc3c(cc21)SCCc1c-3[nH]c(=O)c(C(=O)O)c1O
Escherichia coli [1]
  MIC: 2 µg/mL (≈ 4.7 µM)
Escherichia coli [2]
  MIC: 2 µg/mL (≈ 4.7 µM)
Acinetobacter baumannii [4]
  MIC: 2 µg/mL (≈ 4.7 µM)
Acinetobacter baumannii [5]
  MIC: 3.9 µg/mL (≈ 9.17 µM)
Klebsiella pneumoniae
  MIC: 2 µg/mL (≈ 4.7 µM)
Escherichia coli [6]
  MIC: 31.3 µg/mL

## CCc1c(-c2ccc3c(c2)cc(CN(C)C)n3C)[nH]c(=O)c(C(=O)O)c1O
Escherichia coli [1]
  MIC: 6.3 µg/mL (≈ 17.1 µM)
Escherichia coli [2]
  MIC: 0.39 µg/mL (≈ 1.06 µM)
Escherichia coli [3]
  MIC: 6.3 µg/mL (≈ 17.1 µM)
Acinetobacter baumannii [4]
  MIC: 0.78 µg/mL (≈ 2.11 µM)
Acinetobacter baumannii [5]
  MIC: 3.1 µg/mL (≈ 8.39 µM)
Klebsiella pneumoniae
  MIC: 0.78 µg/mL (≈ 2.11 µM)
Escherichia coli [6]
  MIC: 3.1 µg/mL
Escherichia coli [18]
  Ratio: 2 - 4

## COCCNCc1cc2cc3c(cc2n1C)CCCc1c-3[nH]c(=O)c(C(=O)O)c1O
Escherichia coli [1]
  MIC: 0.5 µg/mL (≈ 1.22 µM)
Escherichia coli [2]
  MIC: 0.78 µg/mL (≈ 1.9 µM)
Escherichia coli [3]
  MIC: 1.6 µg/mL (≈ 3.89 µM)
Acinetobacter baumannii [4]
  MIC: 1.6 µg/mL (≈ 3.89 µM)
Acinetobacter baumannii [5]
  MIC: 1 µg/mL (≈ 2.43 µM)
Klebsiella pneumoniae
  MIC: 0.78 µg/mL (≈ 1.9 µM)
Escherichia coli [6]
  MIC: 3.1 µg/mL

## CNCc1cc2cc3c(cc2n1C)NCCc1c-3[nH]c(=O)c(C(=O)O)c1O
Escherichia coli [1]
  MIC: 3.9 µg/mL (≈ 10.6 µM)
Escherichia coli [2]
  MIC: 31.3 µg/mL (≈ 85 µM)
Escherichia coli [3]
  MIC: > 62.5 µg/mL
Acinetobacter baumannii [4]
  MIC: > 25 µg/mL
Acinetobacter baumannii [5]
  MIC: > 25 µg/mL
Klebsiella pneumoniae
  MIC: 6.3 µg/mL (≈ 17.1 µM)

## CC(C)c1c(-c2ccc3c(c2)cc(CN(C)C)n3C)[nH]c(=O)c(C(=O)O)c1O
Escherichia coli [1]
  MIC: > 62.5 µg/mL
Escherichia coli [2]
  MIC: 3.1 µg/mL (≈ 8.08 µM)
Acinetobacter baumannii [4]
  MIC: 15.6 µg/mL (≈ 40.7 µM)
Acinetobacter baumannii [5]
  MIC: 62.5 µg/mL (≈ 163 µM)
Klebsiella pneumoniae
  MIC: 3.9 µg/mL (≈ 10.2 µM)
Escherichia coli [6]
  MIC: 31.3 µg/mL

## CCNCc1cc2c3c(ccc2n1C)-c1[nH]c(=O)c(C(=O)O)c(O)c1CCC3
Escherichia coli [1]
  MIC: 6.3 µg/mL (≈ 16.5 µM)
Escherichia coli [2]
  MIC: 12.5 µg/mL (≈ 32.8 µM)
[19]
  IC50: 19 µM

## COC1CCN(Cc2cc3cc4c(cc3n2C)CCCc2c-4[nH]c(=O)c(C(=O)O)c2O)C1 (stereo not drawn)
Escherichia coli [1]
  MIC: 2 µg/mL (≈ 4.57 µM)
Escherichia coli [2]
  MIC: 1.6 µg/mL (≈ 3.66 µM)
Acinetobacter baumannii [4]
  MIC: 3.1 µg/mL (≈ 7.09 µM)
Acinetobacter baumannii [5]
  MIC: 3.1 µg/mL (≈ 7.09 µM)
Klebsiella pneumoniae
  MIC: 3.1 µg/mL (≈ 7.09 µM)
Escherichia coli [6]
  MIC: 3.1 µg/mL

## CN(C)Cc1cc2cc(-c3cc(O)c(C(=O)O)c(=O)[nH]3)ccc2n1C
Escherichia coli [1]
  MIC: > 12.5 µg/mL
Escherichia coli [2]
  MIC: > 12.5 µg/mL

## CC(C)NCc1cc2cc3c(cc2n1C)OCCc1c-3[nH]c(=O)c(C(=O)O)c1O
Escherichia coli [1]
  MIC: 0.49 µg/mL (≈ 1.23 µM)
Escherichia coli [2]
  MIC: 0.49 µg/mL (≈ 1.23 µM)
Escherichia coli [3]
  MIC: 1 µg/mL (≈ 2.52 µM)
Acinetobacter baumannii [4]
  MIC: 3.9 µg/mL (≈ 9.81 µM)
Acinetobacter baumannii [5]
  MIC: 6.3 µg/mL (≈ 15.9 µM)
Klebsiella pneumoniae
  MIC: 1.6 µg/mL (≈ 4.03 µM)
Escherichia coli [6]
  MIC: 2 µg/mL
Escherichia coli [18]
  Ratio: 2 - 4

## Cn1c(CN2CCCC2)cc2cc3c(cc21)COCc1c-3[nH]c(=O)c(C(=O)O)c1O
Escherichia coli [1]
  MIC: 0.39 µg/mL (≈ 0.953 µM)
Escherichia coli [2]
  MIC: 3.1 µg/mL (≈ 7.57 µM)
Acinetobacter baumannii [4]
  MIC: 12.5 µg/mL (≈ 30.5 µM)
Acinetobacter baumannii [5]
  MIC: 12.5 µg/mL (≈ 30.5 µM)
Klebsiella pneumoniae
  MIC: 3.1 µg/mL (≈ 7.57 µM)
